Measured values from ChEMBL document CHEMBL4043276, “Design, synthesis and biological evaluation of 2-acetyl-5-O-(amino-alkyl)phenol derivatives as multifunctional agents for the treatment of Alzheimer's disease” (Bioorg Med Chem Lett, 2017).
pIC50: −log10 of the molar value. The source made the active and inactive calls. The calls are words filed in the database; no cut-off is given here.

Key:
[1] = Effective permeability of the compound by PAMPA; assay type: physicochemical; settings: read-out: Peff
Acetylcholinesterase = Acetylcholinesterase (Electrophorus electricus, UniProt O42275); experiment: Inhibition of electric eel AChE using acetylthiocholine as substrate incubated for 15 mins by Ellman's method
[2] = Antioxidant activity assessed as trolox equivalent of […]-induced radical scavenging activity measured every minute for 90 mins by ORAC fluorescein assay; assay type: functional
Method in brief: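 Measured by the ORAC-FL fluorescein method. Values are given as μM Trolox equivalent per μM of test compound.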

[3] = molecular target: BuChE (butyrylcholinesterase) (Equus caballus, UniProt P81908); experiment: Inhibition of equine serum BuChE at 50 uM incubated for 15 mins by Ellman's method relative to control; settings: horse
[4] = molecular target: T1, Amine oxidase [flavin-containing] B (Homo sapiens, UniProt P27338)
T1 sequence (P27338 whole entry): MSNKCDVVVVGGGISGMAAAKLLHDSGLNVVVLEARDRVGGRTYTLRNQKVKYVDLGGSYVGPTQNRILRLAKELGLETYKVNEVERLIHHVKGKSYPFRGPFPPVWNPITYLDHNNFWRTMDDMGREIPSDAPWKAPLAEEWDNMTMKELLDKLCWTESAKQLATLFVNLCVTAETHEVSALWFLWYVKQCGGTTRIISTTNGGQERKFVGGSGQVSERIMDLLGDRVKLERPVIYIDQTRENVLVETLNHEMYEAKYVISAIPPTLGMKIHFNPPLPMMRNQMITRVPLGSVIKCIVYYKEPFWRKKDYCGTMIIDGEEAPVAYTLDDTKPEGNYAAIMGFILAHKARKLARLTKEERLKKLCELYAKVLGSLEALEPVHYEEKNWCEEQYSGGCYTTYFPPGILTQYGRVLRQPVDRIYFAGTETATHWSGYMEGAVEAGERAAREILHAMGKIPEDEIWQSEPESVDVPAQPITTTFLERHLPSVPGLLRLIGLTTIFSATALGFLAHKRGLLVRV

[5] = molecular target: T2, Amine oxidase [flavin-containing] A (Homo sapiens, UniProt P21397); experiment: Inhibition of recombinant human MAO-A at 10 uM using kynuramine as substrate after 30 mins by fluorescence method relative to control; settings: 0.5 h
T2 sequence (P21397 whole entry): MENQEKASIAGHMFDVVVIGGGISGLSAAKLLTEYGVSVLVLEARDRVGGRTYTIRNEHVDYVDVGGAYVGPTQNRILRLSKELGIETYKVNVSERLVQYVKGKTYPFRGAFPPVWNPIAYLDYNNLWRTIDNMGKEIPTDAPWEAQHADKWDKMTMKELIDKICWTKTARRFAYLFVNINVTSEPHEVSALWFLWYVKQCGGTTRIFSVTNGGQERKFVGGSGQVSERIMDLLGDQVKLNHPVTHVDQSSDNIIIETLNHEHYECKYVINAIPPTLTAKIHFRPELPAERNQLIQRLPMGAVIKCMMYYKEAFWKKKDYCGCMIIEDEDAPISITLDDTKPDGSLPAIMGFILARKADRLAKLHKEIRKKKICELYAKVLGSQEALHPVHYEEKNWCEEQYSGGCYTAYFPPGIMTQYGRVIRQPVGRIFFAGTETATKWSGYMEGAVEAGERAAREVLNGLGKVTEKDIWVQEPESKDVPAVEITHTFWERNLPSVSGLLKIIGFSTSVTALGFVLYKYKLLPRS

[6] = Selectivity index, ratio of IC50 for equine serum BuChE to IC50 for electric eel AChE
Method in brief: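 IC50 values for E. electricus AChE and equine serum BuChE came from a modified Ellman assay, each the mean of three independent experiments run in triplicate. The selectivity index is the ratio of the two IC50 values.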

Cholinesterase = Cholinesterase (Equus caballus, UniProt P81908); assay type: ADME
[7] = molecular target: Acetylcholinesterase (Electrophorus electricus) (UniProt O42275); experiment: Inhibition of electric eel AChE at 50 uM using acetylthiocholine as substrate incubated for 15 mins by Ellman's method relative to control
PC-12 [8] = experiment: Protection against H2O2-induced cell injury in rat PC12 cells assessed as cell viability preincubated for 2 hrs followed by H2O2 addition measured after 24 hrs by MTT assay; assay type: functional, cell-based
Method in brief: (§1)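 PC12 cells were injured with 100 μM H2O2. Viability was measured by MTT reduction and compared with untreated control and with the H2O2-only group.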

PC-12 [9] = experiment: Protection against H2O2-induced cell injury in rat PC12 cells assessed as cell viability at 1 uM preincubated for 2 hrs followed by H2O2 addition measured after 24 hrs by MTT assay (reference value: 46.5%); assay type: functional; settings: read-out: Activity; method in brief: as §1
[10] = Metal chelating activity assessed as compound-Zn2+ complex formation at 37.5 uM after 30 mins by UV-Visible spectrophotometric method
[11] = Metal chelating activity assessed as mole fraction of compound required to show 1:1 stoichiometry for Cu2+-compound complex at 37.5 uM after 30 mins by UV-Visible spectrophotometric method
[12] = Metal chelating activity assessed as compound-Fe2+ complex formation at 37.5 uM after 30 mins by UV-Visible spectrophotometric method
PC-12 [13] = experiment: Protection against H2O2-induced cell injury in rat PC12 cells assessed as cell viability at 10 uM preincubated for 2 hrs followed by H2O2 addition measured after 24 hrs by MTT assay (reference value: 46.5%); assay type: functional; settings: read-out: Activity; method in brief: as §1
[14] = Metal chelating activity assessed as compound-Cu2+ complex formation by measuring red shift at 37.5 uM after 30 mins by UV-Visible spectrophotometric method
[15] = molecular target: Acetylcholinesterase (Electrophorus electricus) (UniProt O42275); settings: 0.5 to 2 uM
[16] = Metal chelating activity assessed as compound-Al3+ complex formation at 37.5 uM after 30 mins by UV-Visible spectrophotometric method

Sequence of Acetylcholinesterase (O42275 whole entry): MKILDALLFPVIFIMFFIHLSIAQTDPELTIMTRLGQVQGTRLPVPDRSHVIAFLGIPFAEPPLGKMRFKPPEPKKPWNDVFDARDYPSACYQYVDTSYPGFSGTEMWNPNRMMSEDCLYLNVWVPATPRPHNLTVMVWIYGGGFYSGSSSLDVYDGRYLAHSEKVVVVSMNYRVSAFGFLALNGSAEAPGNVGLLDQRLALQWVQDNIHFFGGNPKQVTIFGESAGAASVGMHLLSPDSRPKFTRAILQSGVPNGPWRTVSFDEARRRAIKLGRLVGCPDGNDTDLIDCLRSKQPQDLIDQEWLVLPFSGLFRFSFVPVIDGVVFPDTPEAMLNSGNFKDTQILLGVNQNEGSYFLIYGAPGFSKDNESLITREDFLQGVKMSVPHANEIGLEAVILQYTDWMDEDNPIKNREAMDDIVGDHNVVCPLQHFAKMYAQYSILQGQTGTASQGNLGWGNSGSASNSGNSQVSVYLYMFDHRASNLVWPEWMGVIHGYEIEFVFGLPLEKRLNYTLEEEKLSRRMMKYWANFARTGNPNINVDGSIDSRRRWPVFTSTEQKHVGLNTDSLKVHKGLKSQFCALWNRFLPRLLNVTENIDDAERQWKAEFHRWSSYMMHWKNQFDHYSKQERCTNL
Sequence of BuChE (butyrylcholinesterase) (P81908 whole entry): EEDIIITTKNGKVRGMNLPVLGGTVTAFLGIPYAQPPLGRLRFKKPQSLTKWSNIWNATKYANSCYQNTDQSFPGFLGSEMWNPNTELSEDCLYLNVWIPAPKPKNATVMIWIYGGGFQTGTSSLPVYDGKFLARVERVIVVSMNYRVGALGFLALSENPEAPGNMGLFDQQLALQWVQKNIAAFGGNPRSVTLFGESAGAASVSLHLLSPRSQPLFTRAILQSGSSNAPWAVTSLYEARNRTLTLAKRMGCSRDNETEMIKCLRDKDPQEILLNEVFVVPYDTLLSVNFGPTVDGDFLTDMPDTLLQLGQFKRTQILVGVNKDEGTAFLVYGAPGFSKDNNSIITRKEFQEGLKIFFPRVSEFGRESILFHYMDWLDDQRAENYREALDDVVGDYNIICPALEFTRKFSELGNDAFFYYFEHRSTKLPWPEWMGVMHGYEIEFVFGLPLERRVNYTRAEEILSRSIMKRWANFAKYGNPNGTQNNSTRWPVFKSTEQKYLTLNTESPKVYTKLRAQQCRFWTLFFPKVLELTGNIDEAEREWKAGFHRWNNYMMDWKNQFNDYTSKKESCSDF
Sequence of Cholinesterase (P81908 whole entry): as above
Sequence of Acetylcholinesterase (Electrophorus electricus) (O42275 24-633 limits assumed): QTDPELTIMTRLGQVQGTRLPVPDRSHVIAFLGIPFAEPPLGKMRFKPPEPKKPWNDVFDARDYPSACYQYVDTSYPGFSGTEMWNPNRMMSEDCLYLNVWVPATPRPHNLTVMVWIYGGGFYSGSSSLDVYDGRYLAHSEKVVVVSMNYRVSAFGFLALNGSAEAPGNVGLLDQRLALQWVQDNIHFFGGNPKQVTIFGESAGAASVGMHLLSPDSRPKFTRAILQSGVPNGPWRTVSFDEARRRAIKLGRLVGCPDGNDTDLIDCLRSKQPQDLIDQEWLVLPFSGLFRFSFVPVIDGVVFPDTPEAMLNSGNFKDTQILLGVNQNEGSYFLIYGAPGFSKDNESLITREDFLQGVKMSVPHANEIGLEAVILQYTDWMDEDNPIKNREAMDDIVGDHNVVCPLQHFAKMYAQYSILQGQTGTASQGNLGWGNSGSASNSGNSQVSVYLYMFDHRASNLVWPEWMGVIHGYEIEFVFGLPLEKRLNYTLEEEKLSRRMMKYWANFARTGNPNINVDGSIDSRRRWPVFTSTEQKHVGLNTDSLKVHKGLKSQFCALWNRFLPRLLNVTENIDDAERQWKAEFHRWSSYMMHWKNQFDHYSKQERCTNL

SMILES	pIC50 (Acetylcholinesterase)	Activity [2] [equiv]	inhibition at 0.25 h, 50 µM [3] [%]	pIC50 [4]	inhibition at 10 µM [5] [%]	also measured
Clc1cccc(Cl)c1N=C1NCCN1 [CLONIDINE]						Papp [1]: 5.1 to 5.3 ×10⁻⁶ cm/s
CC(=O)c1ccc(OCCCCCN2CCN(c3ccccn3)CC2)cc1O	4.66	0.99	< 5	4.78	< 5	
CC(=O)c1ccc(OCCCN2CCCC2)cc1O	4.38	1	< 5	6.21	< 5	
CC(=O)c1ccc(OCCCN2CCN(c3ncccn3)CC2)cc1O	4.58	0.95	< 5	4.82	< 5	
CC(=O)c1ccc(OCCCCN2CCN(c3ccccn3)CC2)cc1O	4.74	1.1	< 5	4.92	< 5	
CC(=O)c1ccc(OCCCCCN2CCCCC2)cc1O	5.26	1.1	27.9	5.21	< 5	
CCn1cc(C(=O)O)c(=O)c2cc(F)c(N3CCNCC3)cc21 [NORFLOXACIN]						Papp [1]: 0.1 to 0.42 ×10⁻⁶ cm/s
CCn1cc(C(=O)O)c(=O)c2cc(F)c(N3CCNCC3)nc21 [ENOXACIN]						Papp [1]: 0.47 to 0.9 ×10⁻⁶ cm/s
CN1C(C(=O)Nc2ccccn2)=C(O)c2ccccc2S1(=O)=O [PIROXICAM]						Papp [1]: 0.72 to 2.5 ×10⁻⁶ cm/s
CC(=O)c1ccc(OCCCCCCN2CCN(c3ccccn3)CC2)cc1O	4.59	1.1	< 5	4.68	< 5	
CC(=O)c1ccc(OCCCCCN2CCN(Cc3ccccc3)CC2)cc1O	5.07	1.3		4.57	< 5	Ratio IC50 [6]: 5.4; pIC50 (Cholinesterase): 4.34
CC(=O)c1ccc(OCCCCN2CCN(c3ncccn3)CC2)cc1O	4.56	0.98	< 5	4.82	< 5	
C[C@]12CC[C@H]3[C@@H](CCC4=CC(=O)CC[C@@]43C)[C@@H]1CC[C@@H]2O [TESTOSTERONE]						Papp [1]: 16.3 to 17 ×10⁻⁶ cm/s
CC(=O)c1ccc(OCCCN2CCN(c3ccccn3)CC2)cc1O	4.82	0.98	8.8	4.93	< 5	
CC(=O)c1ccc(OCCCN2CCCCC2)cc1O	4.53	1.1	< 5	5.55	< 5	
CC(=O)c1ccc(OCCCCCCN2CCCCC2)cc1O	5.54	0.98		4.58	< 5	Ratio IC50 [6]: 15.8; pIC50 (Cholinesterase): 4.34
CC(=O)c1ccc(O)cc1O		2.5	< 5			inhibition [7]: < 5%
CC(=O)c1ccc(OCCCCCCN2CCN(c3ncccn3)CC2)cc1O	4.24	0.98	< 5	4.46	< 5	
CC(=O)c1ccc(OCCCCCN2CCCC2)cc1O	5.20	1		5.46	< 5	Ratio IC50 [6]: 5.9; pIC50 (Cholinesterase): 4.43
Cn1c(=O)c2[nH]cnc2n(C)c1=O.O [THEOPHYLLINE]						Papp [1]: 0.1 to 0.12 ×10⁻⁶ cm/s
CC(=O)c1ccc(OCCCCN2CCN(Cc3ccccc3)CC2)cc1O	5.66	1.4	11.5	4.80	< 5	
CC(=O)c1ccc(OCCCCCCN2CCCC2)cc1O	5.41	1		4.91	< 5	Ratio IC50 [6]: 11.9; pIC50 (Cholinesterase): 4.33
CC(=O)c1ccc(OCCCN2CCN(Cc3ccccc3)CC2)cc1O	6.02	1.5		5.17	< 5	Activity (PC-12 [8]): Dose-dependent effect; viability at 1 µM (PC-12 [9]): 59.6%; Activity [10]: inactive; Activity [11]: 0.99 molar ratio; Activity [12]: inactive; viability at 10 µM (PC-12 [13]): 73.3%; Papp [1]: 13.3 ×10⁻⁶ cm/s; Activity [14]: Active; inhibition [15]: Active; Ratio IC50 [6]: 32.7; Activity [16]: inactive; pIC50 (Cholinesterase): 4.50
CC(=O)c1ccc(OCCCCCN2CCN(c3ncccn3)CC2)cc1O	4.29	1		4.81	< 5	Ratio IC50 [6]: 2.6; pIC50 (Cholinesterase): 3.86
CC(=O)c1ccc(OCCCCCCN2CCN(Cc3ccccc3)CC2)cc1O	4.77	1.3		4.51	< 5	Ratio IC50 [6]: 4.5; pIC50 (Cholinesterase): 4.12
CC(=O)c1ccc(OCCCCN2CCCCC2)cc1O	5.06	1	21.4	5.60	< 5	
CC(=O)c1ccc(OCCCCN2CCCC2)cc1O	4.78	1	18.4	5.74	< 5	
Cn1c(=O)c2c(ncn2C)n(C)c1=O [CAFFEINE]						Papp [1]: 1.28 to 1.3 ×10⁻⁶ cm/s
